Consider six compounds from ChEMBL document CHEMBL3785037, “Compound profiling and 3D-QSAR studies of hydrazone derivatives with activity against intracellular Trypanosoma cruzi” (Bioorg Med Chem, 2016).

Each structure is given as a SMILES string. Bounds are passed on as bounds.

The test system of series [1] is HepG2. In words: Cytotoxicity against human HepG2 cells 48 hrs by CellTiter-Glo luminiscence assay. The series is classed as functional. Particulars: HepG2, 48 h, read-out: TC50 (the source's name). In short, it runs like this: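 Human hepatoma cells were plated at 3,000 cells/well onto pre-dispensed compounds, handled as for the fibroblast assay, and incubated 48 h at 37 °C, 5% CO2. ATP-based viability was read by CellTiter-Glo luminescence after room-temperature incubation. TC50 was obtained by nonlinear regression.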
A general note: ATP-based viability assays read luminescence as a measure of living cells.

The test system of series [2] is Trypanosoma cruzi. In words: Antitrypanosomal activity against intracellular amastigotes stage of recombinant Trypanosoma cruzi Tulahuen expressing beta galactosidase infected in NIH/3T3 cells assessed as growth inhibition after 4 days by HTS-ready assay. The series is classed as functional, organism-based. Particulars: NIH3T3, 96 h. In short, it runs like this: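 NIH-3T3 fibroblasts were mixed 1:1 with β-galactosidase-expressing Tulahuen trypomastigotes from LLC-MK2 culture supernatants, at 1x10^3 cells/well, onto pre-dispensed compounds (50 to 0.00085 μM, DMSO ≤0.5%). Cultures were held 4 days at 37 °C, 5% CO2. Resorufin-β-D-galactopyranoside (5 µM in PBS with Igepal) was added for 4 h at room temperature, and fluorescence was read at 531/595 nm. Untreated parasites served as negative control.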

A short description of series [3]: Cytotoxicity against mouse NIH/3T3 cells after 4 days by CellTiter-Glo luminiscence assay. The series is classed as cell-based, NIH3T3. As to conditions: read-out: TC50. In short, it runs like this: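 Mouse embryonic fibroblasts were seeded at 1x10^3 cells/well onto pre-dispensed compounds (top concentration 100 μM) for 4 days at 37 °C, 5% CO2. Controls were 0.5% DMSO (100% viable) and amphotericin B 50 μM (100% toxicity). Viability was measured as ATP by CellTiter-Glo luminescence at room temperature. TC50 was obtained by nonlinear regression.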

The nature of series [4]: Selectivity index, ratio of TC50 for mouse NIH/3T3 cells to IC50 for amastigotes stage of recombinant Trypanosoma cruzi Tulahuen expressing beta galactosidase infected in NIH/3T3 cells. The series is classed as toxicity, cell-based. Particulars: read-out: Selectivity Index.

As for `CNC(=S)N/N=C(\C)c1ccc(Cl)c(Cl)c1`, in series [1], the CC50 was more than 100 µM. Besides, the IC50 in series [2] (read-out: IC50) amounted to 17000 nM. The CC50 at 96 h in series [3] was more than 50.1 µM.
With `Clc1ccc(-c2csc(N/N=C/c3ccccn3)n2)cc1`, the CC50 in series [1] was more than 100 µM. The selectivity ratio in series [4] came out at 26.9. Besides, the IC50 in series [2] (read-out: IC50) and in series [2] (read-out: pIC50 (converted)) was 1860 nM throughout. Also, in series [3], the CC50 at 96 h was more than 50.1 µM.
Regarding `O=[N+]([O-])c1cccc(-c2csc(N/N=C/c3ccccn3)n2)c1`, the CC50 in series [1] is more than 100 µM. In addition, the selectivity ratio in series [4] was found to be 23.5. For the same compound, the IC50 in series [2] (read-out: IC50) and in series [2] (read-out: pIC50 (converted)) was 1620 nM throughout. The CC50 at 96 h in series [3] came to 38 µM.
For `CCC1S/C(=N/N=C(\C)c2ccc(Cl)c(Cl)c2)N(c2ccccc2)C1=O` (centres undefined), in series [1], the CC50 was more than 100 µM. The IC50 in series [2] (read-out: IC50) was more than 50100 nM. The CC50 at 96 h in series [3] is more than 50.1 µM.
On to `NC(=S)N/N=C/CSc1cccc(Cl)c1`, for which, in series [1], the CC50 was more than 100 µM. In addition, the selectivity ratio in series [4] amounted to 28.1. In addition, the IC50 in series [2] (read-out: IC50) and in series [2] (read-out: pIC50 (converted)) was 1780 nM throughout. In addition, the CC50 at 96 h in series [3] was more than 50.1 µM.
With `C/C(=N\N=C(\N)S)c1ccc(Cl)c(Cl)c1`, the CC50 in series [1] was determined as 43.6 µM. In addition, in series [2] (read-out: IC50), the IC50 was found to be 630 nM. The CC50 at 96 h in series [3] is 17.8 µM.
